Source: ChEMBL document CHEMBL3779805, “Orally bioavailable pyridine and pyrimidine-based Factor XIa inhibitors: Discovery of the methyl N-phenyl carbamate P2 prime group” (Bioorg Med Chem, 2016)

Experiments:
[1] = Clearance in beagle dog plasma at 0.2 mg/kg, iv and 0.29 mg/kg, po administered in cassette format by LC-MS/MS method; assay type: ADME, organism-based, Canis lupus familiaris
Procedure, shortened: (§1)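 Dogs dosed iv and po in N-in-1 (cassette) format. The same vehicle was used for both routes: 70% water, 10% ethanol, 10% dimethylacetamide, 10% polypropylene glycol.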

[2] = Half life in beagle dog plasma at 0.2 mg/kg, iv and 0.29 mg/kg, po by LC-MS/MS method; assay type: ADME, organism-based, Canis lupus familiaris; procedure, shortened: as §1
[3] = AUC in beagle dog plasma at 0.2 mg/kg, iv and 0.29 mg/kg, po by LC-MS/MS method; assay type: ADME, organism-based, Canis lupus familiaris; procedure, shortened: as §1
[4] = Volume of distribution at steady state in beagle dog plasma at 0.2 mg/kg, iv and 0.29 mg/kg, po by LC-MS/MS method; assay type: ADME, organism-based, Canis lupus familiaris; conditions: read-out: Vdss; procedure, shortened: as §1
Plasma = test: Anticoagulant activity in human plasma assessed as concentration required for 50% increase in activated partial thromboplastin time by automated coagulation analyzer; assay type: functional
Procedure, shortened: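 aPTT clotting assay in pooled normal human plasma on an automated coagulation analyzer with commercial reagents. EC1.5x is the inhibitor plasma concentration giving a 50% increase in clotting time over the no-inhibitor control.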

Coagulation factor XI = Coagulation factor XI (Homo sapiens, UniProt P03951)
[5] = Oral bioavailability in beagle dog plasma at 0.29 mg/kg by LC-MS/MS method; assay type: ADME, organism-based, Canis lupus familiaris; procedure, shortened: as §1
[6] = Half life in beagle dog plasma at 0.4 mg/kg, iv and 0.8 mg/kg, po by LC-MS/MS method; assay type: ADME, organism-based, Canis lupus familiaris; procedure, shortened: as §1
[7] = Oral bioavailability in beagle dog plasma at 0.8 mg/kg by LC-MS/MS method; assay type: ADME, organism-based, Canis lupus familiaris; procedure, shortened: as §1
[8] = AUC in beagle dog plasma at 0.4 mg/kg, iv and 0.8 mg/kg, po by LC-MS/MS method; assay type: ADME, organism-based, Canis lupus familiaris; procedure, shortened: as §1
[9] = Volume of distribution at steady state in beagle dog plasma at 0.4 mg/kg, iv and 0.8 mg/kg, po by LC-MS/MS method; assay type: ADME, organism-based, Canis lupus familiaris; conditions: read-out: Vdss; procedure, shortened: as §1
[10] = Clearance in beagle dog plasma at 0.4 mg/kg, iv and 0.8 mg/kg, po administered in cassette format by LC-MS/MS method; assay type: ADME, organism-based, Canis lupus familiaris; procedure, shortened: as §1
[11] = Volume of distribution at steady state in beagle dog plasma at 0.19 mg/kg, iv and 0.19 mg/kg, po by LC-MS/MS method; assay type: ADME, organism-based, Canis lupus familiaris; conditions: read-out: Vdss; procedure, shortened: as §1
[12] = Clearance in beagle dog plasma at 0.19 mg/kg, iv and 0.19 mg/kg, po administered in cassette format by LC-MS/MS method; assay type: ADME, organism-based, Canis lupus familiaris; procedure, shortened: as §1
[13] = AUC in beagle dog plasma at 0.19 mg/kg, iv and 0.19 mg/kg, po by LC-MS/MS method; assay type: ADME, organism-based, Canis lupus familiaris; procedure, shortened: as §1
[14] = Half life in beagle dog plasma at 0.19 mg/kg, iv and 0.19 mg/kg, po by LC-MS/MS method; assay type: ADME, organism-based, Canis lupus familiaris; procedure, shortened: as §1
[15] = Oral bioavailability in beagle dog plasma at 0.19 mg/kg by LC-MS/MS method; assay type: ADME, organism-based, Canis lupus familiaris; procedure, shortened: as §1
Coagulation factor X = Coagulation factor X (Homo sapiens, UniProt P00742); test: Inhibition of human coagulation factor 10a assessed as reduction in release of p-nitroaniline after 10 to 120 mins by Michaelis-Menten equation analysis
Procedure, shortened: (§2)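 Purified human enzymes with commercial synthetic peptide substrates. IC50 from 4–11 inhibitor concentrations, run in duplicate at a fixed substrate concentration (standard error <20%). Ki = IC50/(1+S/Km), assuming competitive inhibition.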

[16] = target: Vitamin K-dependent protein C (Homo sapiens, UniProt P04070); test: Inhibition of human activated protein C assessed as reduction in release of p-nitroaniline after 10 to 120 mins by Michaelis-Menten equation analysis; procedure, shortened: as §2
[17] = target: Urokinase-type plasminogen activator (Homo sapiens, UniProt P00749); test: Inhibition of human urokinase assessed as reduction in release of p-nitroaniline after 10 to 120 mins by Michaelis-Menten equation analysis; procedure, shortened: as §2
[18] = Clearance in beagle dog plasma at 0.28 mg/kg, iv and 0.62 mg/kg, po administered in cassette format by LC-MS/MS method; assay type: ADME, organism-based, Canis lupus familiaris; procedure, shortened: as §1
[19] = AUC in beagle dog plasma at 0.28 mg/kg, iv and 0.62 mg/kg, po by LC-MS/MS method; assay type: ADME, organism-based, Canis lupus familiaris; procedure, shortened: as §1
[20] = target: Tissue-type plasminogen activator (Homo sapiens, UniProt P00750); test: Inhibition of human TPA assessed as reduction in release of p-nitroaniline after 10 to 120 mins by Michaelis-Menten equation analysis; procedure, shortened: as §2
Trypsin = Trypsin (Homo sapiens, UniProt P07477+P07478+P35030); test: Inhibition of human coagulation trypsin assessed as reduction in release of p-nitroaniline after 10 to 120 mins by Michaelis-Menten equation analysis; assay type: protein assay; procedure, shortened: as §2
[21] = Inhibition of human […] chymotrypsin assessed as reduction in release of p-nitroaniline after 10 to 120 mins by Michaelis-Menten equation analysis
Plasma kallikrein = Plasma kallikrein (Homo sapiens, UniProt P03952); test: Inhibition of human plasma kallikrein assessed as reduction in release of p-nitroaniline after 10 to 120 mins by Michaelis-Menten equation analysis; assay type: cell-free; procedure, shortened: as §2
[22] = Volume of distribution at steady state in beagle dog plasma at 0.28 mg/kg, iv and 0.62 mg/kg, po by LC-MS/MS method; assay type: ADME, organism-based, Canis lupus familiaris; conditions: read-out: Vdss; procedure, shortened: as §1
[23] = Half life in beagle dog plasma at 0.28 mg/kg, iv and 0.62 mg/kg, po by LC-MS/MS method; assay type: ADME, organism-based, Canis lupus familiaris; procedure, shortened: as §1
Plasminogen = Plasminogen (Homo sapiens, UniProt P00747); test: Inhibition of human plasmin assessed as reduction in release of p-nitroaniline after 10 to 120 mins by Michaelis-Menten equation analysis; procedure, shortened: as §2
Coagulation factor VII = target: T1, Coagulation factor VII (Homo sapiens, UniProt P08709); test: Inhibition of human coagulation factor 7a assessed as reduction in release of p-nitroaniline after 10 to 120 mins by Michaelis-Menten equation analysis; procedure, shortened: as §2
T1 sequence (P08709 whole entry): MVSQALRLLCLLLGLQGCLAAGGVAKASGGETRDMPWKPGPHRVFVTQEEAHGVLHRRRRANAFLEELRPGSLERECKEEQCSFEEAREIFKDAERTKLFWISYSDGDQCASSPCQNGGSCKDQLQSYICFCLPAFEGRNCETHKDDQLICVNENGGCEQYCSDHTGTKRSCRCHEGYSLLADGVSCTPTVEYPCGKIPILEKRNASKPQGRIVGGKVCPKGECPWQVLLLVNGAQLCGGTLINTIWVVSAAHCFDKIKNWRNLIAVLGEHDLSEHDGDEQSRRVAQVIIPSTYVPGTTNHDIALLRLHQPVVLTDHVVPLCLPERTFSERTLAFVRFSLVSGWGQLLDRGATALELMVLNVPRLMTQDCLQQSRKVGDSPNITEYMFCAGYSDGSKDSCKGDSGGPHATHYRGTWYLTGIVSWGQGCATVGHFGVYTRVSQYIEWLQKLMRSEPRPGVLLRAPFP

[24] = Oral bioavailability in beagle dog plasma at 0.62 mg/kg by LC-MS/MS method; assay type: ADME, organism-based, Canis lupus familiaris; procedure, shortened: as §1
Prothrombin = Prothrombin (Homo sapiens, UniProt P00734); test: Inhibition of human coagulation thrombin assessed as reduction in release of p-nitroaniline after 10 to 120 mins by Michaelis-Menten equation analysis; procedure, shortened: as §2
Coagulation factor IX = Coagulation factor IX (Homo sapiens, UniProt P00740); test: Inhibition of human coagulation factor 9a assessed as reduction in release of p-nitroaniline after 10 to 120 mins by Michaelis-Menten equation analysis; procedure, shortened: as §2
Canis familiaris [25] = test: Oral bioavailability in beagle dog plasma at 1 mg/kg dosed in discrete format by LC-MS/MS method; assay type: ADME, organism-based, Canis lupus familiaris; conditions: in vivo
Procedure, shortened: (§3)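 Discrete oral dosing in dog at 1 mpk. Oral vehicle: 70% PEG400, 20% TPGS, 10% ethanol.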

[26] = Half life in beagle dog plasma at 0.25 mg/kg, iv and 0.2 mg/kg, po by LC-MS/MS method; assay type: ADME, organism-based, Canis lupus familiaris; procedure, shortened: as §1
[27] = Oral bioavailability in beagle dog plasma at 0.2 mg/kg by LC-MS/MS method; assay type: ADME, organism-based, Canis lupus familiaris; procedure, shortened: as §1
[28] = Volume of distribution at steady state in beagle dog plasma at 0.25 mg/kg, iv and 0.2 mg/kg, po by LC-MS/MS method; assay type: ADME, organism-based, Canis lupus familiaris; conditions: read-out: Vdss; procedure, shortened: as §1
[29] = AUC in beagle dog plasma at 0.25 mg/kg, iv and 0.2 mg/kg, po by LC-MS/MS method; assay type: ADME, organism-based, Canis lupus familiaris; procedure, shortened: as §1
Canis familiaris [30] = test: AUC in beagle dog plasma at 1 mg/kg, po dosed in discrete format by LC-MS/MS method; assay type: ADME, organism-based, Canis lupus familiaris; conditions: in vivo; procedure, shortened: as §3
Canis familiaris [31] = test: Clearance in beagle dog plasma at 0.25 mg/kg, iv and 0.2 mg/kg, po administered in cassette format by LC-MS/MS method; assay type: ADME, organism-based, Canis lupus familiaris; conditions: in vivo; procedure, shortened: as §1

Chain of Coagulation factor XI (P03951 19-387 limits assumed): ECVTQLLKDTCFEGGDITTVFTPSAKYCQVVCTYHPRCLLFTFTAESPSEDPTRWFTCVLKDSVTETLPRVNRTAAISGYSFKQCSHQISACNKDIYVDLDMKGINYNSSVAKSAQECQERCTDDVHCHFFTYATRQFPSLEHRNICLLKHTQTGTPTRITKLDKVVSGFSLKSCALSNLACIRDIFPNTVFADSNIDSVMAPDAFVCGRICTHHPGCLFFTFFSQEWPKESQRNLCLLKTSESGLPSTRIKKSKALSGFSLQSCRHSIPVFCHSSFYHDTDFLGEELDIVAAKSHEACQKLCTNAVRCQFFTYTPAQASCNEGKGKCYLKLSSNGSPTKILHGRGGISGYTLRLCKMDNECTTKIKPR
Chain of Coagulation factor XI (P03951 388-625 limits assumed): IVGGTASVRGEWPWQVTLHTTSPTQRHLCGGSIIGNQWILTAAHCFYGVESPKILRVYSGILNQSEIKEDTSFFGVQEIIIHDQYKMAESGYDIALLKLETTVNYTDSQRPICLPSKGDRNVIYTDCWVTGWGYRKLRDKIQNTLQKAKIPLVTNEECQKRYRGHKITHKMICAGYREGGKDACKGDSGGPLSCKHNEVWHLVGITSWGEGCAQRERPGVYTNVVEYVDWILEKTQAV
Chain of Plasma kallikrein (P03952 20-390 limits assumed): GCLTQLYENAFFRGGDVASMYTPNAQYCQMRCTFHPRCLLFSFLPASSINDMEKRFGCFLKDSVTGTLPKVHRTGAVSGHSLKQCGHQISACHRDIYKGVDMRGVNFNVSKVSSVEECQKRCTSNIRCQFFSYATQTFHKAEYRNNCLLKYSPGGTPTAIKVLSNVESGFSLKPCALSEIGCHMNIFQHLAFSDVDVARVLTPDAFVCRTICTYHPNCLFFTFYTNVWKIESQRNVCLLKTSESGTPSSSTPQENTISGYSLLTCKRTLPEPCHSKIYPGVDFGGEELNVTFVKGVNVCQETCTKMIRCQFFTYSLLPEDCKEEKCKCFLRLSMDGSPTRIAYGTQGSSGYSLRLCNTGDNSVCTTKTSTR
Chain of Plasma kallikrein (P03952 391-638 limits assumed): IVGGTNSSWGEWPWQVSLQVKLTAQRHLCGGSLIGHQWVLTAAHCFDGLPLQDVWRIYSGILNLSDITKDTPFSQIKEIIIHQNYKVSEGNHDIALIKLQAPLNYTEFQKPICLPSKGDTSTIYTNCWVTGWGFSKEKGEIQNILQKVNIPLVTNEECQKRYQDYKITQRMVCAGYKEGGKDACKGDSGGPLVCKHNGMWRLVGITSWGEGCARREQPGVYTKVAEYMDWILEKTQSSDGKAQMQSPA
Chain of Coagulation factor X (P00742 41-179 limits assumed): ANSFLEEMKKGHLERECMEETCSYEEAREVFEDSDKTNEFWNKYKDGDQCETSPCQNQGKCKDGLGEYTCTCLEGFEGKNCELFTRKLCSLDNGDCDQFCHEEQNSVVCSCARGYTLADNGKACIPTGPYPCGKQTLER
Chain of Coagulation factor X (P00742 235-488 limits assumed): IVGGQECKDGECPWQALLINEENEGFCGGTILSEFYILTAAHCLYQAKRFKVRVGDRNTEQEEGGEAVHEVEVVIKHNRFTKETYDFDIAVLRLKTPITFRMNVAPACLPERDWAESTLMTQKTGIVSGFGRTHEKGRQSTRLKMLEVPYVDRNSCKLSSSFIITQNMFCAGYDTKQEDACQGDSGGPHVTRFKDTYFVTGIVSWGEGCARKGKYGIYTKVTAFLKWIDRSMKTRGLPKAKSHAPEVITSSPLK
Chain of Tissue-type plasminogen activator (P00750 whole entry): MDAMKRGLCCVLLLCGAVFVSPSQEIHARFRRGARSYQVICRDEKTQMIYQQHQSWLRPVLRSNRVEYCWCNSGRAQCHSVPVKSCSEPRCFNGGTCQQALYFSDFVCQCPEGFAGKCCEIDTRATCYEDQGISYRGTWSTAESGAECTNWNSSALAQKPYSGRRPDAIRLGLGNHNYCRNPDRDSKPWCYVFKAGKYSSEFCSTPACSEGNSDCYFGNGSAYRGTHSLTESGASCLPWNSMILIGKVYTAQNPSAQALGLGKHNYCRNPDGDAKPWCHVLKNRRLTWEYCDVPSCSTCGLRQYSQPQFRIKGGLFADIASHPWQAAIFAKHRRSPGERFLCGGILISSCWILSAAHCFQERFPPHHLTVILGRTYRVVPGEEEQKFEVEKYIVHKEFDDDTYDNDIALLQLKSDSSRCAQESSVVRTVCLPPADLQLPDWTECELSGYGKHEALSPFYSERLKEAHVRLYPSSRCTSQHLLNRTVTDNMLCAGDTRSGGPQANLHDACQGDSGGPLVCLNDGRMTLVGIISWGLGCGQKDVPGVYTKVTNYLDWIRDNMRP
Chain of Vitamin K-dependent protein C (P04070 43-197 limits assumed): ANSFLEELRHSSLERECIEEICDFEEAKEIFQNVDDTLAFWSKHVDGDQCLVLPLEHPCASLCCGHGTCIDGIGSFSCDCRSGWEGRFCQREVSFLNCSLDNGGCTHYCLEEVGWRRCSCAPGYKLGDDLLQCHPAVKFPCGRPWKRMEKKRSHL
Chain of Vitamin K-dependent protein C (P04070 212-461 limits assumed): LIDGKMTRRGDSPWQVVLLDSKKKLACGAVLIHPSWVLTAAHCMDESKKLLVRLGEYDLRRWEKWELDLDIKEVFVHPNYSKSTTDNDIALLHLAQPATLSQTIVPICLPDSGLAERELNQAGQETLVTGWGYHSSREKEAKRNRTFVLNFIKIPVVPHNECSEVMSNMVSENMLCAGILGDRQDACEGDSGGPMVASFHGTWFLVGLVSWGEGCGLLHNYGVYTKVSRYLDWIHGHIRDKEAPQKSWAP
Chain of Plasminogen (P00747 97-580 limits assumed): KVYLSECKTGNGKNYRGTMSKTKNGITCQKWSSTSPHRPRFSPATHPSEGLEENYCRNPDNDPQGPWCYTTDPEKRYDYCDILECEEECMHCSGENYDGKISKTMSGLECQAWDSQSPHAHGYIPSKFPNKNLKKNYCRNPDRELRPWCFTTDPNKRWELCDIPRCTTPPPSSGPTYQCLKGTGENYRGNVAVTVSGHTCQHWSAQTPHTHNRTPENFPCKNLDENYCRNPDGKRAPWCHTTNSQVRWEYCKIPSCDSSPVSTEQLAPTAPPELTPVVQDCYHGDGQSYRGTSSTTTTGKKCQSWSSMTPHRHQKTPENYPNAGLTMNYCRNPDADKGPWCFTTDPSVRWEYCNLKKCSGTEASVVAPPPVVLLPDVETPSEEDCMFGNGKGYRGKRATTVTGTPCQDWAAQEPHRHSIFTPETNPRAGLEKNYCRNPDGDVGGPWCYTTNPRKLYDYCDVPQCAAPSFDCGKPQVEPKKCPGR
Chain of Plasminogen (P00747 581-810 limits assumed): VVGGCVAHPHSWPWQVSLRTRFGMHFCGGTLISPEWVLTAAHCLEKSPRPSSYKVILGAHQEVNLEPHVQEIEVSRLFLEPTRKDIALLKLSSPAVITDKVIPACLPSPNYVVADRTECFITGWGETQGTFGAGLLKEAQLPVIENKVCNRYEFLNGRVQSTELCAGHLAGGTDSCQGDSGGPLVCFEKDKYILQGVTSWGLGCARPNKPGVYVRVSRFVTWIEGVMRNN
Chain of Coagulation factor IX (P00740 47-191 limits assumed): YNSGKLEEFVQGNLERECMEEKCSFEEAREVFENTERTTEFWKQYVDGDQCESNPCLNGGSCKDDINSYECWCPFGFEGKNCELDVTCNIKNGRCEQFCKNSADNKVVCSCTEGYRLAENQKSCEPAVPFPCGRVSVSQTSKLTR
Chain of Coagulation factor IX (P00740 227-461 limits assumed): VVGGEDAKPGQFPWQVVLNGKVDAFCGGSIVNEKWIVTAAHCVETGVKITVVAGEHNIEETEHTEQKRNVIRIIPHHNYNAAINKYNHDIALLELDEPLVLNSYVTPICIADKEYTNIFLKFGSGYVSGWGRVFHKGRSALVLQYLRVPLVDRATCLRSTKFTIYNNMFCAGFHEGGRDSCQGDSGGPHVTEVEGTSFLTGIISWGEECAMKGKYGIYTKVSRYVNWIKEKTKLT

Row | Structure (SMILES) | EC1.5 (Plasma) [µM] | Ki (Coagulation factor XI) [µM] | Ki (Coagulation factor X) [µM] | Ki [16] [µM] | Ki [17] [µM] | Ki [20] [µM] | Ki (Trypsin) [µM] | Ki [21] [µM] | Ki (Plasma kallikrein) [µM] | Ki (Plasminogen) [µM] | Ki (Coagulation factor VII) [µM] | Ki (Prothrombin) [µM] | also measured
1 | COC(=O)Nc1ccc(-c2cc([C@H](Cc3ccccc3)NC(=O)[C@H]3CC[C@H](CN)CC3)ncn2)cc1 | 1.2 | 0.0091 |  |  |  |  |  |  |  |  |  |  | clearance [1]: 0.45 mL/min/kg; half-life [2]: 3.2 h; AUC [3]: 0.195 µM·h; Vd [4]: 5.4 L/kg; bioavailability [5]: 66%
2 | COC(=O)Nc1ccc(-c2cc([C@H](Cc3ccccc3)NC(=O)[C@H]3CC[C@H](CN)CC3)[nH]c(=O)c2)cc1 | 0.4 | 0.0024 |  |  |  |  |  |  |  |  |  |  | half-life [6]: 1.1 h; bioavailability [7]: < 1%; AUC [8]: 0.01 µM·h; Vd [9]: 0.8 L/kg; clearance [10]: 0.283 mL/min/kg
3 | COC(=O)Nc1ccc(-c2cc([C@H](Cc3ccccc3)NC(=O)/C=C/c3cc(Cl)ccc3-n3cnnn3)ccn2)cc1 | 26 | 0.011 |  |  |  |  |  |  |  |  |  |  | Vd [11]: 1.6 L/kg; clearance [12]: 5.6 mL/min/kg; AUC [13]: 0.28 µM·h; half-life [14]: 3.7 h; bioavailability [15]: 34%
4 | COC(=O)Nc1ccc(-c2ccnc([C@H](Cc3ccccc3)NC(=O)[C@H]3CC[C@H](CN)CC3)c2)cc1 | 2.6 | 0.0063 | > 9 | > 30.2 | > 14.1 | > 21.9 | 0.101 | > 20.8 | 0.042 | > 22.1 | > 12.2 | > 12.6 | clearance [18]: 0.9 mL/min/kg; AUC [19]: 0.194 µM·h; Vd [22]: 10 L/kg; half-life [23]: 2.7 h; bioavailability [24]: 63%; Ki (Coagulation factor IX): > 34.9 µM
5 | COC(=O)Nc1ccc(-c2ccnc([C@H](Cc3ccccc3)NC(=O)/C=C/c3cc(Cl)ccc3-n3cnnn3)c2)cc1 | >40 | 0.023 | 1.13 | > 30.2 | > 29.7 | 10.5 | > 6.218 | 29.5 | 1.85 | 12.5 | > 13.4 | > 13.3 | F (Canis familiaris [25]): 53%; half-life [26]: 8 h; bioavailability [27]: 34%; Vd [28]: 3.9 L/kg; AUC [29]: 0.267 µM·h; AUC (Canis familiaris [30]): 1.878 µM·h; clearance (Canis familiaris [31]): 6.1 mL/min/kg
